The subject of assay [1] is Mammarenavirus lassaense. The assay can be described thus: Inhibition of Lassa virus N-terminal His-tagged NP exonuclease domain (342 to 569 residues) expressed in Escherichia coli Tuner (DE3) using FAM-labeled 20-nucleotide ssRNA preincubated for 10 mins followed by substrate addition measured after 60 mins by PAGE based […]. In a few lines:
(§1)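 Purified NP exonuclease domain (2 μM), alone or with inhibitor, was incubated with 1 μM 5′-FAM-labelled RNA (20-nt ssRNA or stem-loop with 4-nt 3′ overhang). Buffer: 120 mM NaCl, 2 mM MgCl2, 20 mM Tris-HCl pH 7.0, ±10% DMSO, room temperature, 60 min. Products were run on 20% denaturing gels under UV. Cleavage was quantified across inhibitor concentrations to calculate IC50.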

The test system of assay [2] is Mammarenavirus lassaense. The assay can be described thus: (§2) Inhibition of Lassa virus N-terminal His-tagged NP exonuclease domain (342 to 569 residues) expressed in Escherichia coli Tuner (DE3) using 3'-overhang 4-nucleotide stem-loop RNA preincubated for 10 mins followed by substrate addition measured after 60 mins by PAGE based […]. Summed up: as §1
For assay [3], the target named is T1, 3'-5' exonuclease crn-4 (Caenorhabditis elegans) (UniProt Q10905).
T1 sequence (whole entry): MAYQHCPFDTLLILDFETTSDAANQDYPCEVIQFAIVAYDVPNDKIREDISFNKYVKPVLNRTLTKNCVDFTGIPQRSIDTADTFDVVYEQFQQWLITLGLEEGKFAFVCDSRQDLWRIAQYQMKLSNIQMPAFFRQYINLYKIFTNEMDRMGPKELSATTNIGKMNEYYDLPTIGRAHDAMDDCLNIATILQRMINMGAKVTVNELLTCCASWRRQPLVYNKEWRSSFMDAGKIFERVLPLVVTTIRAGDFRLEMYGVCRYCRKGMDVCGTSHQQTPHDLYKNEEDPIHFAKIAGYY
Kind of assay: (§3) Inhibition of 5'-[gamma-32P]ATP-labelled 11-nucleotide ssRNA binding to Caenorhabditis elegans GST-tagged CRN-4 expressed in Escherichia coli BL21 (DE3) pLysS at 1 mM preincubated for 10 mins followed by substrate addition measured after 20 mins by TBE gel electrophoresis mobility shift assay. In a few lines: (§4)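 Gel-shift assay. Inhibitor was mixed with protein (CRN-4 or RNase T) for 10 min at room temperature, then 20 nM 5′-32P-labelled 11-nt substrate was added (RNA for CRN-4, DNA for RNase T). Buffer: 50 mM Tris-HCl pH 7.0, 120 mM NaCl, 10 mM EGTA, 40 mM EDTA, ±10% DMSO, 20 min at room temperature. Complexes were resolved on 20% TBE gels and read by phosphorimaging.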

In assay [4] the target is T2, Ribonuclease T (Escherichia coli (strain K12)) (UniProt P30014).
T2 sequence (whole entry): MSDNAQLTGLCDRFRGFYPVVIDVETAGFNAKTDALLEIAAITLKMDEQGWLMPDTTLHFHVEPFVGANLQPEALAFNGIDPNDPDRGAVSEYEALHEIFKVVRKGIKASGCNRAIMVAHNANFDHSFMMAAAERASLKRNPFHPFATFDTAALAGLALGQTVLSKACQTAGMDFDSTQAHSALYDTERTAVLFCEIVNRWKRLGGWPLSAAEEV
The assay can be described thus: (§5) Inhibition of N-terminal His-tagged recombinant Escherichia coli K-12 RNase T exonuclease activity expressed in Escherichia coli BL21-CodonPlus(DE3)-RIPL preincubated for 10 mins followed by [gamma-32P]ATP labelled 11-nucleotide ssDNA substrate addition for 40 mins by PAGE based autoradiography.

Assay [5] addresses T1, 3'-5' exonuclease crn-4 (Caenorhabditis elegans). Kind of assay: (§6) Inhibition of GST-tagged Caenorhabditis elegans CRN-4 exonuclease activity expressed in Escherichia coli BL21 (DE3) pLysS preincubated for 10 mins followed by [gamma-32P]ATP labelled 11-nucleotide ssRNA substrate addition for 30 mins by PAGE based autoradiography.
The nature of assay [6]: as §2. More on the design: species or system Mammarenavirus lassaense. Summed up:
as §1

Assay [7] deals with T2, Ribonuclease T (Escherichia coli (strain K12)). The assay can be described thus: (§7) Inhibition of 5'-[gamma-32P]ATP-labelled 11-nucleotide ssDNA binding to recombinant Escherichia coli K-12 N-terminal His-tagged RNase T expressed in Escherichia coli BL21-CodonPlus(DE3)-RIPL at 1 mM preincubated for 10 mins followed by substrate addition measured after 20 mins by TBE gel electrophoresis mobility shift assay. In a few lines: as §4

In another assay the test system is Geobacillus phage GBSV1. Kind of assay: Inhibition of recombinant GST-fused Geobacillus phage GBSV1-NSN expressed in Escherichia coli BL21 (DE3) at 10 mM using RNA/DNA as substrate after 15 mins by spectrophotometry relative to control.
Assay [8] deals with Ribonuclease T (Escherichia coli (strain K12)) (UniProt P30014). Described as §7. Summed up: as §4
This is another data set of the same source.

In assay [9] the target is 3'-5' exonuclease crn-4 (Caenorhabditis elegans) (UniProt Q10905). The description is as §3. In a few lines: as §4
This is another data set of the same source.

Assay [10] has as its target Ribonuclease T (Escherichia coli (strain K12)) (UniProt P30014). Described as §5. This is another data set of the same source.
The target of assay [11] is 3'-5' exonuclease crn-4 (Caenorhabditis elegans) (UniProt Q10905). The description is as §6. This is another data set of the same source.

Calls of active or inactive are those of the source. The calls are words filed in the database; no cut-off is given here. Some results are limits rather than exact numbers.

As usually defined, the inhibition is how much of the control response was suppressed. Take `O=C(N[C@H](CC1CCCCC1)C(=O)O)OCC1c2ccccc2-c2ccccc21`: the INH (in the assay on Mammarenavirus lassaense [1]; in the assay on Mammarenavirus lassaense [2]; in assay [4]; in assay [5]) was 1 mM in each case. Further, the inhibition result in [3] was “Active”.

In the case of `O=C(O)c1ccc(Nc2nc(Cl)nc(Cl)n2)cc1-c1c2ccc(=O)cc-2oc2cc(O)ccc12`, the INH (in the assay with Mammarenavirus lassaense [1]; with Mammarenavirus lassaense [2]; in [4]; in assay [5]) was 1 mM throughout.

For orientation: IC50 means the midpoint of a concentration-inhibition curve. A lower IC50 goes with greater potency. For `O=S(=O)(O)c1cc(O)c2c(O)c(/N=N/c3cccc4ccccc34)c(S(=O)(=O)O)cc2c1`, the INH was 0.1 mM in the assay with Mammarenavirus lassaense [1], 0.1 mM with Mammarenavirus lassaense [2], 0.1 mM in assay [4] and 0.01 mM in assay [5]. Besides, in the assay on Mammarenavirus lassaense [2], the inhibition result is “Dose-dependent effect”. 66.2 µM corresponded to half-maximal inhibition in assay [6] (IC50). Further, in assay [3], the inhibition result was “Active”.

Take `O=C(O)C1=CC(=C(c2ccc(O)c(C(=O)O)c2)c2ccc(O)c(C(=O)O)c2)C=CC1=O` [AURINTRICARBOXYLIC ACID]: the INH with Mammarenavirus lassaense [1] amounted to 0.01 mM; in the assay on Mammarenavirus lassaense [2], 0.01 mM; in assay [4] it was 0.01 mM; in assay [5], 0.1 mM. For the same molecule, the inhibition entry in assay [7] and in [3] was “Active” throughout. Besides, the inhibition entry in the assay with Mammarenavirus lassaense [2] was “Dose-dependent effect”. In assay [6], this molecule registered an IC50 of 6.8 µM.

As to `O=C(O)c1cc2cccc([N+](=O)[O-])c2[nH]1`, the INH in the assay on Mammarenavirus lassaense [1] is 1 mM; in the assay with Mammarenavirus lassaense [2], 1 mM; in assay [4], 1 mM; in [5], greater than 1 mM.

Consider `O=C(O)CC(O)(CC(=O)O)C(=O)O`, for which the INH in the assay on Mammarenavirus lassaense [1] was 1 mM; in the assay with Mammarenavirus lassaense [2] it was 1 mM; in [4], 1 mM; in assay [5] it was greater than 1 mM. Also, in the assay with Geobacillus phage GBSV1, the inhibition was found to be 40%.

For the molecule p-Chloromercuribenzenesulfonate, the INH came out at 1 mM in the assay on Mammarenavirus lassaense [1], 1 mM with Mammarenavirus lassaense [2], 0.01 mM in [10] and 0.01 mM in [11]. The inhibition entry in assay [8] and in [9] was “Active” each time.

Turning to `O=C(O)c1cc(SSc2ccc([N+](=O)[O-])c(C(=O)O)c2)ccc1[N+](=O)[O-]`, the INH is 1 mM in the assay with Mammarenavirus lassaense [1], 1 mM with Mammarenavirus lassaense [2], 0.1 mM in assay [4] and 0.1 mM in [5]. The inhibition entry in assay [7] and in [3] was “Active” in each case.

The values are drawn from ChEMBL document CHEMBL3853325, “Identification of Inhibitors for the DEDDh Family of Exonucleases and a Unique Inhibition Mechanism by Crystal Structure Analysis of CRN-4 Bound with 2-Morpholin-4-ylethanesulfonate (MES)” (J Med Chem, 2016).
